Assay results: ChEMBL document CHEMBL1144684, “Evaluation of a series of naphthamides as potent, orally active vascular endothelial growth factor receptor-2 tyrosine kinase inhibitors” (J Med Chem, 2008)

What was measured:
[1] = Mean residence time in cynomolgus monkey at 0.5 mg/kg, iv; format: ADME, organism-based, Macaca fascicularis; set-up: dose 0.5 mg/kg, route intravenous; details: in vivo
Method in brief: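 Compound given iv and po as single doses; vehicles: mouse iv PEG 400, po OraPlus; dog iv DMSO, po 1% Tween-80/2% HPMC/97% water; cynomolgus iv propylene glycol, po suspension.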

HUVEC = test: Selectivity of IC50 for VEGF-induced proliferation over IC50 for bFGF-induced proliferation of HUVEC; format: functional, Homo sapiens
Method in brief: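 HUVECs were seeded at 3000 cells/well in DMEM/10% FBS with pen/strep and cultured for 22 h. They were preincubated 2 h with serially diluted compound, then stimulated with 50 ng/mL VEGF or 20 ng/mL bFGF for 72 h at 37 °C, 5% CO2. Cells were washed, frozen at -70 °C and stained with CyQuant. IC50s came from a four-parameter logistic fit, averaged over ≥2 experiments; the VEGF IC50 was compared against the bFGF IC50.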

[2] = Intrinsic clearance in human liver microsomes at 1 uM; format: ADME, Microsome; details: read-out: Stability
Method in brief: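 Human or rat liver microsomes (0.25 mg protein/mL) with 1 mM NADPH, 2 mM MgCl2 in 50 mM potassium phosphate pH 7.4 at 37 °C; compound 1 µM final. Sampled 0–40 min into acetonitrile, LC-MS/MS; ln % remaining vs time slope gives T1/2; CLint = (0.693/T1/2)/0.25 mg/mL.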

[3] = biological target: Vascular endothelial growth factor receptor 2 (Homo sapiens, UniProt P35968)
Vascular endothelial growth factor receptor 2, sequence (P35968 whole entry): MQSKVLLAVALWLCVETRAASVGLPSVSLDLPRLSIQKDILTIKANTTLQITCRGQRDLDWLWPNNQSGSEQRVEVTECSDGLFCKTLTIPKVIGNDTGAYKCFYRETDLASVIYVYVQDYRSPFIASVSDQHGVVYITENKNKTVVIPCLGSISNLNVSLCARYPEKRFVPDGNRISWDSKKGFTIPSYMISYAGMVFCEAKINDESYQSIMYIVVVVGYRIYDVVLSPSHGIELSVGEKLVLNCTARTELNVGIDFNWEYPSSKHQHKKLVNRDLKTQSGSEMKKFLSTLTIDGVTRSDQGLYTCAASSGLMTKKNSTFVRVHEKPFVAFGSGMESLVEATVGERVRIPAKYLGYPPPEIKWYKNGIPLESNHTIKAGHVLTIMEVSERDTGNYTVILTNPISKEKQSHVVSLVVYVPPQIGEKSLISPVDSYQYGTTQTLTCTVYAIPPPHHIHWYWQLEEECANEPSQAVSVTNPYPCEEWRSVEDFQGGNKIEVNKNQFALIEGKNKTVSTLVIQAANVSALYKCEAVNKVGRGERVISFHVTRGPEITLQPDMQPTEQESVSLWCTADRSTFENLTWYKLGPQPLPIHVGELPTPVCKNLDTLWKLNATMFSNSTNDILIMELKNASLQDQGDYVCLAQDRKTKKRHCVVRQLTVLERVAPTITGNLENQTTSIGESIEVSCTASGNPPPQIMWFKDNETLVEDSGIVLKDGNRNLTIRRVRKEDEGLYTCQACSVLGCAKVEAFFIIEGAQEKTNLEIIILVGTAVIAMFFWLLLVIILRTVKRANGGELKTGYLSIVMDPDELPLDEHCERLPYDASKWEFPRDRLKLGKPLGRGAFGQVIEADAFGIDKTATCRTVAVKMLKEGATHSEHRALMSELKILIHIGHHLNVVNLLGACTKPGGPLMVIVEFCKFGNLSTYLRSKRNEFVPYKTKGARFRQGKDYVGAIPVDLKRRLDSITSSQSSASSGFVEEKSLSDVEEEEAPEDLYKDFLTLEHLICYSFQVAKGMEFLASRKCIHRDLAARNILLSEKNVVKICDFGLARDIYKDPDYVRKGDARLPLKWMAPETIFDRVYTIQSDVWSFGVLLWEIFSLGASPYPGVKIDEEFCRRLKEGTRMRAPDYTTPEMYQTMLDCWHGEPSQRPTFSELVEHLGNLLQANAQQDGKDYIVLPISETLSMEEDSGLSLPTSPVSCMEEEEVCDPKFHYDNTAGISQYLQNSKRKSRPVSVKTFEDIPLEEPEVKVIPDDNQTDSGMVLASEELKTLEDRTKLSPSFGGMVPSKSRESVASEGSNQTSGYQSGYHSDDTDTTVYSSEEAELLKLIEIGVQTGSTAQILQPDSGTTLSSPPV

Q: With COc1cc2nccc(Oc3ccc4c(C(N)=O)cccc4c3)c2cc1OC as the molecule, how does the MRT [1] read?
A: 8.6 h

Q: And the Selectivity ratio (HUVEC)?
A: >100

Q: What about the microsomal CLint at 1 µM [2] of the same molecule?
A: 7 µL/min/mg

Q: And the IC50 [3]?
A: 0.9 nM
